Sampled rows, rich in hits. Any-hit rate of the full collection: about 1.3%.
Mdm2 ligase inh: MDM2-luciferase reporter signal enhancers, primary screen, MDM2 E3 ligase inhibitor project, cell-based, luminescence, 1536-well | E3 ubiquitin-protein ligase Mdm2 (Homo sapiens), Q00987 | cell-based MDM2 ubiquitination luciferase reporter, 2 h; 0 = plate control, 100 = twice control, blank-subtracted | signal enhancement, % at 5 µM | 210,000 tested, 0.11% active;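 active = signal enhancement of 30% or more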;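 note: luminescence tracks abundance of the self-degrading MDM2-luciferase fusion protein; higher signal means inhibition of MDM2 E3 ligase activity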
Target sequence (Q00987 whole entry, looked up, the tested form may be a part): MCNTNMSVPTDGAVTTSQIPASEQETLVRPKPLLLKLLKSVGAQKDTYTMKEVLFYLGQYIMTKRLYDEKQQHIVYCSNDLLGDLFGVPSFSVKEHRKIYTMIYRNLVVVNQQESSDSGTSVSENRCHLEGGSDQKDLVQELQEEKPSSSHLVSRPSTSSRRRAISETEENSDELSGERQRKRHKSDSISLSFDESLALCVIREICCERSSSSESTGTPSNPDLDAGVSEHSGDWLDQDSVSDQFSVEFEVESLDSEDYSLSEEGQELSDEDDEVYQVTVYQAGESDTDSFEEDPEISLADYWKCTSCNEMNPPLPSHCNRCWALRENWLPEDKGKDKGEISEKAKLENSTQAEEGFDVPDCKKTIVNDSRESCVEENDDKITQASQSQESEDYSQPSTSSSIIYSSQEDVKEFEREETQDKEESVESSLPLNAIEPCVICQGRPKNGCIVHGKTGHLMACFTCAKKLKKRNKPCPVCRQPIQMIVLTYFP
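Timing – 2 h compound exposure at 37 °C · Assay system – mammalian cells stably expressing self-ubiquitinating, self-degrading MDM2 E3–luciferase fusion · Amount – 2000 cells seeded into each well · Measure – % luminescence enhancement versus blank-corrected plate control mean · Measured by – SteadyLite luminescence, 15 min reagent step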
Hsp70 activator: Hsp70 transcriptional activators, primary screen, cell-based, HeLa, Hsp70 promoter luciferase, luminescence, 10 µM | HeLa Hsp70 promoter luciferase reporter; scaled: vehicle 0, proteasome-inhibitor control 100% | activation, % at 10 µM | 200,000 tested, 0.04% active;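 active = activation above the mean across all tested compounds plus 3 SD, cutoff set per campaign, cut at about 5.5% in these data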;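 note: 100% = MG132 at 30 µM as the positive control and 0% = DMSO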
Wee1 degr inh: Wee1 degradation inhibitors, primary screen, cell-based, HeLa, Wee1K328M-luciferase, luminescence; Wee1-like protein kinase (Homo sapiens), P30291; 220,000 tested, 1.2% active; AID 1321, 2008; HeLa Luc-Wee1K328M stability; 100% = proteasome inhibitor MG132 effect; reporter increase, % at 5 µM;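 active = activation above the mean of all tested compounds plus 3 SD, set per screening run, cut at about 8.8% in these data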;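 note: cells exposed to compound for 20 h before luminescence read; 0% = DMSO alone and 100% = MG132 at 30 µM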
Pf gametocyte: late stage P. falciparum gametocyte viability inhibitors, primary screen, ATP luminescence, HTS. P. falciparum stage V gametocytes, 24 h. AID 743093, 2013. 150,000 tested, 0.065% active. inhibition, % at 10.9 µM;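 active = inhibition above the mean plus 3 SD of compounds within the control limits, set per campaign, cut at about 38% in these data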;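 note: 0% = DMSO wells and 100% = medium only without gametocytes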
Starred values were filed as active, the others as inactive.

For COc1ccc2nc(SCC(=O)N3CCNC3=O)[nH]c2c1 the results were Mdm2 ligase inh -9.7, Hsp70 activator 0.2, Wee1 degr inh 9.0* and Pf gametocyte 15.7.
For O=C(c1c(F)cccc1F)N1CCCC(c2nc(-c3ccc(F)cc3)no2)C1 (centres undefined) the results were Pf gametocyte 2.7.
`Cn1c(-c2ccsc2)c(-c2cccs2)c2cc(Br)ccc21` gave Pf gametocyte -1.8.
Screening COc1ccc2nc3ccccc3nc2c1N returned Mdm2 ligase inh -25.9, Wee1 degr inh 9.0* and Pf gametocyte -18.6.
For O=C1CCN(Cc2ccccc2)S(=O)(=O)c2ccccc21 the results were Mdm2 ligase inh 39.9* and Pf gametocyte -14.5.
`O=C(O)Cc1ccccc1C(=O)O` gave Mdm2 ligase inh 6.7, Hsp70 activator -0.2, Wee1 degr inh -2.7 and Pf gametocyte 6.0.
Screening O=C(Nc1ccccc1)Nc1csc2ccccc12 returned Mdm2 ligase inh -11.2, Wee1 degr inh 10.0* and Pf gametocyte 5.9.
`O=C(CSc1nnc(NC(=O)Cc2ccc(F)cc2)s1)NCc1ccco1` gave Mdm2 ligase inh 0.4, Hsp70 activator -0.3, Wee1 degr inh 10.0* and Pf gametocyte 21.8.
COc1cc(/C=C2/C(=O)N(c3ccc([N+](=O)[O-])cc3)N=C2N2CCOCC2)ccc1O was read as Mdm2 ligase inh -13.5, Wee1 degr inh 8.9* and Pf gametocyte 3.7.
For Cc1nc2ccc(NC(=O)N3CCOCC3)cc2s1 the results were Mdm2 ligase inh -65.1, Hsp70 activator -0.1 and Wee1 degr inh 10.4*.
`O=C(Nc1ccc(N2CCOCC2)c(Cl)c1)c1ccc(Br)o1` gave Mdm2 ligase inh -3.8, Hsp70 activator 0.4 and Wee1 degr inh 10.5*.
Screening CC1=NN(c2cccc(C(=O)O)c2)C(=O)/C1=C\C=C/c1ccccc1 returned Mdm2 ligase inh 30.8*, Hsp70 activator 0.2, Wee1 degr inh -2.7 and Pf gametocyte -22.4.
COc1ccc(CCNC(=O)CSc2nc3[nH]ncc3c(=O)n2-c2ccc(C)c(Cl)c2)cc1OC was read as Mdm2 ligase inh -13.4, Hsp70 activator 0.0, Wee1 degr inh -1.1 and Pf gametocyte -1.9.
For CC1(C)CC(=O)c2cnc3c(C#N)cnn3c2C1 the results were Mdm2 ligase inh -10.5, Hsp70 activator 0.1, Wee1 degr inh 1.6 and Pf gametocyte 15.3.
`Cc1c(CN(C)C(=O)/C=C/c2ccc([N+](=O)[O-])cc2)cnn1C` gave Mdm2 ligase inh -9.7, Hsp70 activator -0.3, Wee1 degr inh 8.9* and Pf gametocyte 7.5.
Screening C=C1CCN(C(C(=O)OC)C(C)C)S(=O)(=O)c2ccccc21 (centres undefined) returned Mdm2 ligase inh 33.4* and Pf gametocyte 17.8.
For COc1ccc(OC)c(N(CC(=O)Nc2cccnc2)S(C)(=O)=O)c1 the results were Mdm2 ligase inh -17.4, Hsp70 activator -0.1 and Wee1 degr inh 9.6*.
Screening CC(=O)c1c(C)[nH]c(C(=O)N2CCCCCC2)c1C returned Mdm2 ligase inh -10.2, Hsp70 activator -0.2 and Wee1 degr inh 8.9*.
Cc1ccc(-c2csc3nc[nH]c(=S)c23)cc1 was read as Mdm2 ligase inh 2.5, Hsp70 activator -0.2, Wee1 degr inh -0.3 and Pf gametocyte 51.0*.
For COc1ccc(/C=N/NC(=O)c2[nH]c3ccc(Br)cc3c2-c2ccccc2)c(C(=O)O)c1OC the results were Mdm2 ligase inh -3.5, Wee1 degr inh -0.2 and Pf gametocyte 8.5.
`C=CCn1c(SCc2ccc(C(=O)Nc3ccccc3)cc2)nnc1-c1ccccc1` gave Mdm2 ligase inh -35.9, Hsp70 activator -0.2 and Wee1 degr inh 1.5.
Screening O=C(CSc1nnc(NC(=O)C2CC2)s1)Nc1ccc(F)cc1 returned Mdm2 ligase inh -4.0, Hsp70 activator -0.4 and Wee1 degr inh -1.4.
Screening Cc1cc(C)c2c(N)c(C(=O)c3ccccc3)sc2n1 returned Mdm2 ligase inh -13.1, Wee1 degr inh 10.7* and Pf gametocyte -3.4.
Screening CCN(CC)C(=O)CN1CCN(c2ncccn2)CC1 returned Mdm2 ligase inh 53.1*, Hsp70 activator -0.3 and Wee1 degr inh -2.6.
`O=C(N/N=C/c1ccccc1Cl)c1[nH]c2ccc(Br)cc2c1-c1ccccc1` gave Mdm2 ligase inh -20.4, Hsp70 activator 0.2, Wee1 degr inh 11.5* and Pf gametocyte -5.7.
Cc1ccccc1N(C(=O)Cc1cccs1)C(C(=O)NCC1CCCO1)c1cccnc1 (centres undefined) was read as Mdm2 ligase inh -22.7, Hsp70 activator -0.3 and Wee1 degr inh -1.6.
Screening CC1Cc2ccccc2N1C(=O)CN1CCC(n2nnc3cc(C(F)(F)F)ccc32)CC1 (centres undefined) returned Mdm2 ligase inh 11.0, Hsp70 activator -0.4, Wee1 degr inh 2.9 and Pf gametocyte -4.8.
Screening CCOc1ccc(C(=O)NC(=S)Nc2cccc(S(=O)(=O)NC3=NCCC3)c2)cc1 returned Mdm2 ligase inh -11.5, Hsp70 activator -0.1, Wee1 degr inh 9.5* and Pf gametocyte 12.4.
Screening CCN(CC)c1ccc(/C=C2/C(=O)N(c3ccc([N+](=O)[O-])cc3)N=C2N2CCOCC2)cc1 returned Mdm2 ligase inh -13.3, Hsp70 activator -0.3 and Wee1 degr inh 2.3.
`Clc1ccc(-c2nc(-c3ccncc3)no2)c(Cl)c1` gave Pf gametocyte -13.2.
`COc1ccc(NS(=O)(=O)c2ccc(NC(=O)c3ccc(Br)cc3)cc2)nn1` gave Mdm2 ligase inh -4.0, Hsp70 activator -0.4, Wee1 degr inh -3.2 and Pf gametocyte 18.9.
For CCOC(=O)c1sc2cccc(F)c2c1N the results were Mdm2 ligase inh -16.7, Hsp70 activator 0.2 and Wee1 degr inh 32.9*.
`Cc1ccc(CNC(=O)COc2ccc(C)nc2[N+](=O)[O-])cc1` gave Mdm2 ligase inh -2.1, Hsp70 activator -0.5, Wee1 degr inh 3.1 and Pf gametocyte -9.3.
For Cc1ccc(-n2c(C(C)C)nc3oc4ccccc4c(=O)c3c2=O)cc1 the results were Mdm2 ligase inh -6.7, Wee1 degr inh 10.3* and Pf gametocyte -4.2.
COc1ccc2cc3cc(C(=O)NCCN4CCc5ccccc5C4)sc3nc2c1 was read as Mdm2 ligase inh 9.0, Hsp70 activator -0.5, Wee1 degr inh -1.6 and Pf gametocyte 1.8.
Screening Cc1ccc(NC(=O)c2noc3c2CCCCC3)cc1 returned Mdm2 ligase inh -41.1, Hsp70 activator -0.2 and Wee1 degr inh 3.6.
Screening NC(=O)[C@@H]1CCCCNc2c(F)cc([N+](=O)[O-])cc2C(=O)N[C@@H](CC(=O)O)C(=O)NCC(=O)N1 returned Hsp70 activator 0.0, Wee1 degr inh 16.8* and Pf gametocyte -11.6.
For Cc1ccc(NC(=O)c2ccccc2NC(=O)Cc2ccccc2)cc1 the results were Mdm2 ligase inh -3.9, Hsp70 activator -0.1, Wee1 degr inh 0.4 and Pf gametocyte 25.7.

Source: PubChem BioAssay
